Holding throughout (format): functional
The subject of test [1] is Radical scavenging activity. The test is described as follows: Antioxidant activity assessed as DPPH radical scavenging activity. The gist of the method:
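DPPH (250 μM in MeOH) added to methanolic compound solutions, seven serial […] dilutions giving a final range of 100 to 1.6 μg mL⁻¹. Quercetin and Trolox served as positive controls. Triplicate assays. SC₅₀ is the concentration (μg mL⁻¹) scavenging 50% of DPPH radicals, reported as mean (%RSD).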

In test [2] the test system is Pseudomonas aeruginosa. Description: Antimicrobial activity against Pseudomonas aeruginosa ATCC 15442 by broth microdilution method. The gist of the method:
(§1)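 Broth microdilution in 96-well plates; compounds tested from 10 to 1000 μg/mL. MIC is the lowest concentration giving complete inhibition of the strain. Positive controls were bacitracine (0.2 UI mL⁻¹) and ketoconazole (100.0 μg mL⁻¹). Negative control was DMSO–sterile water (5:95, v/v). Run in duplicate per microorganism and repeated three times.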

Test [3] has as its system Escherichia coli. The test is described as follows: Antimicrobial activity against Escherichia coli ATCC 10799 by broth microdilution method. The method, boiled down: as §1
(Dilution methods test growth across graded concentrations, often in twofold steps.)

Test [4] has as its system Staphylococcus epidermidis. Description: Antimicrobial activity against Staphylococcus epidermidis ATCC 12228 by broth microdilution method. The gist of the method:
as §1

The subject of test [5] is Nakaseomyces glabratus. The test is described as follows: Antimicrobial activity against Candida glabrata ATCC 30070 by broth microdilution method. The method, boiled down:
as §1

Test [6] deals with Candida dubliniensis. Description: Antimicrobial activity against Candida dubliniensis ATCC 778157 by broth microdilution method. The gist of the method: as §1
For test [7], the system named is Staphylococcus aureus. Description: Antimicrobial activity against Staphylococcus aureus ATCC 14458 by broth microdilution method. The method, boiled down:
as §1

Test [8] has as its system Candida tropicalis. The test is described as follows: Antimicrobial activity against Candida tropicalis ATCC 157 by broth microdilution method. The gist of the method:
as §1

The source made the active and inactive calls. No cut-off for these calls is given here.

We go through 5 compounds from ChEMBL document CHEMBL1154215, “Constituents of the leaves of Magnolia ovata” (2009).

Regarding `Cc1c(C)c2c(c(C)c1O)CCC(C)(C(=O)O)O2` (stereo unspecified), in test [1], the SC50 was determined as 2.2 µg/mL.

In the case of `C/C=C/c1cc(OC)c2c(c1)[C@@H](C)[C@H](c1ccc(OC)c(OC)c1)O2` [ACUMINATIN], the MIC in test [2], in test [3], in test [4], in test [5], in test [6] and in test [7] was > 100 µg/mL in each case. Also, the MIC in test [8] is > 100 µg/mL. Also, in test [1], the outcome was inactive.

For `O=c1c(O)c(-c2ccc(O)c(O)c2)oc2cc(O)cc(O)c12`, the SC50 in test [1] came out at 13 µg/mL.

As for `C/C=C/c1cc(OC)c2c(c1)[C@@H](C)[C@H](c1ccc(O)c(OC)c1)O2` [LICARINE A], the MIC in test [2], in test [3], in test [4], in test [5], in test [6] and in test [7] was > 100 µg/mL throughout. Moreover, the MIC in test [8] is > 100 µg/mL. Moreover, the SC50 in test [1] is 56.1 µg/mL.

For the compound `C[C@H]([C@H](C)Cc1ccc2c(c1)OCO2)[C@H](O)c1ccc2c(c1)OCO2` (relative stereo) [MAGNOVATIN A], the MIC in test [2], in test [3], in test [4], in test [5], in test [6] and in test [7] was > 100 µg/mL each time. Besides, the MIC in test [8] is > 100 µg/mL. Also, in test [1], the result was inactive.

What is called MIC is the least concentration at which growth counts as inhibited.
